Like-named read-outs stand apart in the source and are kept apart here. Peptide text beside a SMILES is read from it. * marks the point of attachment. Cbz = O=C(OCc1ccccc1)*; CH2F = FC*
Experiments:
[1] = test system: caspase-8 wild-type; experiment: differential scanning fluorimetry thermal stability; format: binding; settings: DSF; for TM Values, Wild Type: zinc salts at 50 μM
[2] = test system: caspase-8 C360A; experiment: as above; format: binding; settings: DSF; for TM Values, C360A: zinc salts at 50 μM; for effect on Tm of caspase-8 C360A: incubation with other metals
[3] = biological target: T1, caspase-3 (Homo sapiens, UniProt P42574); experiment: caspase-3 cleavage of fluorogenic tetrapeptide substrate DEVD-AMC; format: biochemical
T1 sequence (P42574 29-175 limits assumed): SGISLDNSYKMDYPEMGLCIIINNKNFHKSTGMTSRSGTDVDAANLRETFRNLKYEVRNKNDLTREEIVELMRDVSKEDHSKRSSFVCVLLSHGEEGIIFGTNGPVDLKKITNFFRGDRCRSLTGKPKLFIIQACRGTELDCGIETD
T1 sequence (P42574 176-277 limits assumed): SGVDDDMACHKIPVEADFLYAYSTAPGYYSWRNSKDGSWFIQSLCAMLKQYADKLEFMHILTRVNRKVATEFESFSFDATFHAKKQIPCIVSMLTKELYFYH

[4] = biological target: T2, caspase-7 (Homo sapiens, UniProt P55210); experiment: caspase-7 cleavage of fluorogenic tetrapeptide substrate DEVD-AMC; format: biochemical
T2 sequence (P55210 24-198 limits assumed): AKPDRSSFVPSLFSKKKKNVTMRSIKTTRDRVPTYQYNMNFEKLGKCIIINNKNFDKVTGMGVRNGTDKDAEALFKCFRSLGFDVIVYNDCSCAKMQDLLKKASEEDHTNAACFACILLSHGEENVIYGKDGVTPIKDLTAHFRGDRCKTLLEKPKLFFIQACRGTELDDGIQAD
T2 sequence (P55210 207-303 limits assumed): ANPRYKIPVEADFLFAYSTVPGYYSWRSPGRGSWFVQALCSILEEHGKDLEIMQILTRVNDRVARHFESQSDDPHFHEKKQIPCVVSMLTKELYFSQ

[5] = biological target: T3, caspase-8 (Homo sapiens, UniProt Q14790); experiment: caspase-8 cleavage of fluorogenic tetrapeptide substrate LEHD-AMC; format: biochemical
T3 sequence (Q14790 217-374 limits assumed): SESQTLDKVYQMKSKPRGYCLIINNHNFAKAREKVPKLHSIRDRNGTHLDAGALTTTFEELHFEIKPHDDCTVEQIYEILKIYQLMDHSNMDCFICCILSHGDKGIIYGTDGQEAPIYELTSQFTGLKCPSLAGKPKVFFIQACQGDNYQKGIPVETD
T3 sequence (Q14790 385-479 limits assumed): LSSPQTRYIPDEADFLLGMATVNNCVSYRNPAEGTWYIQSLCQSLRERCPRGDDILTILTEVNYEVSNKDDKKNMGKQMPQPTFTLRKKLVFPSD

[6] = biological target: T1, caspase-3; experiment: caspase-3 cleavage of protein substrates PAK2 and PARP, metal panel; format: biochemical
[7] = biological target: T2, caspase-7; experiment: caspase-7 cleavage of protein substrate PAK2, metal panel; format: biochemical
[8] = biological target: T3, caspase-8; experiment: caspase-8 cleavage of procaspase-7; format: biochemical; settings: metal panel
[9] = read-out: KD for zinc; cited from earlier work
[10] = biological target: T4, caspase-6 (Homo sapiens, UniProt P55212); experiment: caspase-6 cleavage of preferred fluorogenic tetrapeptide substrate; format: biochemical
T4 sequence (P55212 24-179 limits assumed): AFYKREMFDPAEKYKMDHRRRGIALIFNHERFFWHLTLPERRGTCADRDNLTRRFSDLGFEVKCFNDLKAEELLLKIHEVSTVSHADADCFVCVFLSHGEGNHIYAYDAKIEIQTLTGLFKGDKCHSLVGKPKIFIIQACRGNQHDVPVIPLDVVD
T4 sequence (P55212 194-293 limits assumed): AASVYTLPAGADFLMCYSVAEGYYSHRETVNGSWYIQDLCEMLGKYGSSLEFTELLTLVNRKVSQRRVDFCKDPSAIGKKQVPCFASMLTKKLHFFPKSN

[11] = biological target: T1, caspase-3; experiment: zincon colorimetric zinc-binding stoichiometry; settings: zincon absorbance at 620 nm
In short: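 Caspase-3 and -7 were tested alone or with the active site occupied by zVAD; caspase-8 wild type and C360A were also tested. Mean ± SEM from three experiments on three separate days.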

[12] = biological target: T1, caspase-3; experiment: Fluozin-3 competition zinc affinity; format: binding; settings: competition with Fluozin-3
In short: (§1)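 Caspase titrated into reactions holding a constant amount of zinc and the fluorescent zinc indicator Fluozin-3. Each reaction was left to reach equilibrium, then Fluozin-3 fluorescence was read, with signal falling as caspase competed for zinc. Mean ± SEM from three experiments on three separate days.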

[13] = biological target: T4, caspase-6; experiment: Fluozin-3 competition zinc affinity; format: binding; settings: competition with Fluozin-3
In short: as §1

[14] = biological target: T3, caspase-8; experiment: Fluozin-3 competition zinc affinity; format: binding; settings: competition with Fluozin-3
In short: as §1

[15] = biological target: T3, caspase-8; experiment: size exclusion chromatography of caspase-8 oligomeric state; settings: SEC after incubation
In short: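 Oligomeric state of caspase-8 was resolved by size-exclusion chromatography into dimer and monomer peaks. Protein was run alone, after incubation with zVAD-FMK, or after inhibitor incubation followed by increasing zinc. Peak fractions were quantified as mean ± SEM from three experiments on three separate days.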

[16] = biological target: T1, caspase-3; settings: cited from earlier work
[17] = biological target: T4, caspase-6; settings: read-out: IC50 (unbuffered); cited from earlier work
[18] = test system: caspase-7 variant H131A/C171A; experiment: activity of caspase-7 variant in absence and presence of ZnCl2; format: biochemical; settings: presence vs absence of ZnCl2
[19] = metal panel, peptide substrate DEVD-AMC
[20] = panel of biologically relevant metals
[21] = read-out: IC50 Values Unbuffered, total zinc, no zinc buffer, 10 nM caspase
[22] = zinc buffered (NTA), mixed model of inhibition, global fit

CC[C@H](C)[C@H](NC(C)=O)C(=O)N[C@@H](CCC(=O)O)C(=O)N[C@H](C(=O)N[C@H](C=O)CC(=O)O)[C@@H](C)O [Ac-IETD-CHO, acetyl-Ile-Glu-Thr-Asp-aldehyde, reference compound] (Ac-IETD-aldehyde)
Tm increase [1]: 27 °C
TM Values, Wild Type [1]: 75.5 ± 0.3 °C
TM Values, C360A [2]: 46.4 ± 0.2 °C

[Cd] [Cadmium, cadmium]
activity remained [3, 19]: 39%
activity remained [4, 19]: 84%
activity remained ([5]; metal panel, peptide substrate LEHD-AMC): 12%
effect on cleavage of protein substrate PARP [6]: inhibitory effect
effect on cleavage of protein substrate PAK2 [7]: had an inhibitory effect
effect on cleavage of procaspase-7 (C186A) [8]: minor impact

[Cu] [Copper, copper]
effect on cleavage of protein substrate PAK2 [6]: did not observe
effect on cleavage of procaspase-7 (C186A) [8]: minor impact
effect on Tm of caspase-8 C360A [2]: failed to significantly alter

COc1ccc(N(CC(=O)O)CC(=O)O)c(OCCOc2cc(-c3c4cc(F)c(=O)cc-4oc4cc(O)c(F)cc34)ccc2NCC(=O)O)c1 [Fluozin-3]
Kd [9]: 15 nM

[Zn+2] [Zinc, zinc]
effect on peptide substrate cleavage [3, 20]: inhibited
IC50 [3, 21]: 104 ± 26 nM
Ki [3, 22]: 6.9 nM
IC50 [10, 21]: 4530 ± 1100 nM
Ki ([10]; zinc buffered (NTA), assumed noncompetitive): 2.6 nM
effect on peptide substrate cleavage [4, 20]: inhibited
IC50 [4, 21]: 1580 ± 750 nM
Ki ([4]; zinc buffered (citrate), mixed model of inhibition, global fit): 76.1 nM
effect on peptide substrate cleavage [5, 20]: inhibited
IC50 [5, 21]: 367 ± 38 nM
Ki [5, 22]: 4.3 nM
effect on cleavage of protein substrate PARP [6]: inhibitory effect
effect on cleavage of procaspase-7 (C186A) [8]: significant impact
zincs bound per caspase monomer (stoichiometry) [11]: three
zinc affinity (KD via Cheng-Prusoff) [12]: low nanomolar affinity
zinc affinity (KD via Cheng-Prusoff) [13]: low nanomolar affinity
zinc affinity (KD via Cheng-Prusoff) [14]: low nanomolar affinity
caspase-8 eluting as dimer [15]: 10%
caspase-8 eluting as monomer [15]: 90%
destabilization of caspase-8 C360A (Tm decrease) [2]: 5 °C
zinc concentration at which caspase-3 is inhibited [16]: ≥ 1.7 nM
IC50 [17]: 4500 nM

O=C(O)c1ccccc1NN=C(N=Nc1cc(S(=O)(=O)O)ccc1O)c1ccccc1 [Zincon]
Kd [9]: 12000 nM

[Cl-].[Cl-].[Zn+2] [ZnCl2]
effect on cleavage of protein substrate PAK2 [6]: completely inhibited
effect on cleavage of protein substrate PAK2 [7]: inhibited
destabilization of caspase-8 (Tm decrease) [1]: approximately 3 °C
TM Values, Wild Type [1]: 44.5 ± 0.4 °C
destabilization of caspase-8 C360A (Tm decrease) [2]: 5 °C
TM Values, C360A [2]: 41.5 ± 0.9 °C
inhibition of variant activity [18]: inhibited by zinc in a similar fashion to wild-type

O=S(=O)([O-])[O-].[Zn+2] [ZnSO4]
effect on cleavage of protein substrate PAK2 [6]: completely inhibited
effect on cleavage of protein substrate PAK2 [7]: inhibited
destabilization of caspase-8 (Tm decrease) [1]: approximately 3 °C
TM Values, Wild Type [1]: 44.8 ± 0.3 °C
destabilization of caspase-8 C360A (Tm decrease) [2]: 5 °C
TM Values, C360A [2]: 41.6 ± 0.6 °C

[Ca+2] [calcium]
effect on Tm of caspase-8 C360A [2]: failed to significantly alter

[Co] [cobalt]
effect on cleavage of protein substrate PAK2 [6]: did not observe

[Fe] [iron]
effect on Tm of caspase-8 C360A [2]: failed to significantly alter

CC(NC(=O)C(NC(=O)OCc1ccccc1)C(C)C)C(=O)NC(CC(=O)O)C(=O)CF (stereo not drawn) [zVAD-FMK, carbobenzoxy-Val-Ala-Asp-fluoromethylketone, reference compound] (Cbz-Val-Ala-Asp-CH2F; configuration not given here)
inhibition of caspase activity ([3]; two-hour incubation): completely inhibited
inhibition of caspase activity ([4]; two-hour incubation): completely inhibited
caspase-8 eluting as dimer [15]: 63%
caspase-8 eluting as monomer [15]: 37%
